From ChEMBL document CHEMBL1147958, “Evaluation of the anti-inflammatory and anti-nociceptive activities of novel synthesized melatonin analogues” (2007)

Legend:
Rattus norvegicus [1] = experiment: Inhibition of carrageenan-induced paw oedema in Sprague-Dawley rat at 6.88 mg/kg, sc after 1 hr; assay type: functional; details: read-out: Inhibition, route subcutaneous
In short: (§1)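 Rats (n = 6/group) got the test agent s.c. (0.5 mL) as a 30 min pretreatment. Oedema was induced by sub-plantar 1% lambda-carrageenan in saline into the right hind paw, with saline in the contralateral paw. Paw volume was measured by plethysmometer before injection and at 1, 2, 3 and 4 h, and expressed as % change from pre-drug values.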

Rattus norvegicus [2] = experiment: Inhibition of carrageenan-induced paw oedema in Sprague-Dawley rat at 6.88 mg/kg, sc after 2 hrs; assay type: functional; details: read-out: Inhibition, route subcutaneous; in short: as §1
Rattus norvegicus [3] = experiment: Inhibition of carrageenan-induced paw oedema in Sprague-Dawley rat at 6.88 mg/kg, sc after 3 hrs; assay type: functional; details: read-out: Inhibition, route subcutaneous; in short: as §1
Rattus norvegicus [4] = experiment: Inhibition of carrageenan-induced paw oedema in Sprague-Dawley rat at 6.88 mg/kg, sc after 4 hrs; assay type: functional; details: read-out: Inhibition, route subcutaneous; in short: as §1
Rattus norvegicus [5] = experiment: Antinociceptive activity in Sprague-Dawley rat at 6.88 mg/kg, sc assessed as increase in latency time after 1 hr by hot plate method; assay type: functional; details: route subcutaneous
In short: (§2)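 Rats (n = 6/group) were dosed s.c. 30 min before testing on a hot-plate held at 52 °C, 30 s cut-off. Reaction latency was read at 1 and 2 h and expressed as % increase over each group's pre-drug basal latency, with indomethacin as the reference control. Groups were compared by ANOVA and Duncan's test.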

Rattus norvegicus [6] = experiment: Antinociceptive activity in Sprague-Dawley rat at 6.88 mg/kg, sc assessed as increase in latency time after 2 hrs by hot plate method; assay type: functional; details: route subcutaneous; in short: as §2
Rattus norvegicus [7] = experiment: Antinociceptive activity in Sprague-Dawley rat assessed as inhibition of number of indomethacin-induced gastric lesions at 6.88 mg/kg, sc; assay type: functional; details: Stomach, route subcutaneous
In short: (§3)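 Sprague-Dawley rats (120–130 g, food and water ad libitum) got indomethacin 20 mg/kg s.c. to induce gastric mucosal damage, with the test agent given s.c. at the time of indomethacin injection. Rats were killed 24 h later. Stomachs were opened along the greater curvature, rinsed with saline, and lesions counted and severity-scored on a previously described scale. Results are % decrease versus the indomethacin control.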

Rattus norvegicus [8] = experiment: […] in Sprague-Dawley rat assessed as inhibition of indomethacin-induced gastric lesions severity at 6.88 mg/kg, sc; assay type: functional; details: Stomach, route subcutaneous; in short: as §3
Mus musculus [9] = experiment: Antinociceptive activity in Swiss Albino mouse assessed as inhibition of acetic acid-induced writhes per 30 min at 6.88 mg/kg, sc; details: 0.5 h, read-out: Inhibition
Rattus norvegicus [10] = experiment: Inhibition of carrageenan-induced paw oedema in Sprague-Dawley rat at 5.40 mg/kg, sc after 1 hr; assay type: functional; details: read-out: Inhibition, route subcutaneous; in short: as §1
Rattus norvegicus [11] = experiment: Inhibition of carrageenan-induced paw oedema in Sprague-Dawley rat at 5.40 mg/kg, sc after 2 hrs; assay type: functional; details: read-out: Inhibition, route subcutaneous; in short: as §1
Rattus norvegicus [12] = experiment: Inhibition of carrageenan-induced paw oedema in Sprague-Dawley rat at 5.40 mg/kg, sc after 3 hrs; assay type: functional; details: read-out: Inhibition, route subcutaneous; in short: as §1
Rattus norvegicus [13] = experiment: Inhibition of carrageenan-induced paw oedema in Sprague-Dawley rat at 5.40 mg/kg, sc after 4 hrs; assay type: functional; details: read-out: Inhibition, route subcutaneous; in short: as §1
Rattus norvegicus [14] = experiment: Antinociceptive activity in Sprague-Dawley rat at 5.40 mg/kg, sc assessed as increase in latency time after 1 hr by hot plate method; assay type: functional; details: dose 5.4 mg/kg; route subcutaneous; in short: as §2
Rattus norvegicus [15] = experiment: Antinociceptive activity in Sprague-Dawley rat at 5.40 mg/kg, sc assessed as increase in latency time after 2 hrs by hot plate method; assay type: functional; details: dose 5.4 mg/kg; route subcutaneous; in short: as §2
Rattus norvegicus [16] = experiment: Antinociceptive activity in Sprague-Dawley rat assessed as inhibition of number of indomethacin-induced gastric lesions at 5.40 mg/kg, sc; assay type: functional; details: Stomach, route subcutaneous; in short: as §3
Rattus norvegicus [17] = experiment: […] in Sprague-Dawley rat assessed as inhibition of indomethacin-induced gastric lesions severity at 5.40 mg/kg, sc; assay type: functional; details: Stomach, route subcutaneous; in short: as §3
Mus musculus [18] = experiment: Antinociceptive activity in Swiss Albino mouse assessed as inhibition of acetic acid-induced writhes per 30 min at 5.40 mg/kg, sc; details: 0.5 h
Rattus norvegicus [19] = experiment: Inhibition of carrageenan-induced paw oedema in Sprague-Dawley rat at 5.16 mg/kg, sc after 2 hrs; assay type: functional; details: route subcutaneous; in short: as §1
Rattus norvegicus [20] = experiment: Inhibition of carrageenan-induced paw oedema in Sprague-Dawley rat at 5.16 mg/kg, sc after 3 hrs; assay type: functional; details: read-out: Inhibition, route subcutaneous; in short: as §1
Rattus norvegicus [21] = experiment: Inhibition of carrageenan-induced paw oedema in Sprague-Dawley rat at 5.16 mg/kg, sc after 4 hrs; assay type: functional; details: route subcutaneous; in short: as §1
Rattus norvegicus [22] = experiment: Inhibition of carrageenan-induced paw oedema in Sprague-Dawley rat at 5.16 mg/kg, sc after 1 hr; assay type: functional; details: read-out: Inhibition, route subcutaneous; in short: as §1
Rattus norvegicus [23] = experiment: Antinociceptive activity in Sprague-Dawley rat at 5.16 mg/kg, sc assessed as increase in latency time after 1 hr by hot plate method; assay type: functional; details: route subcutaneous; in short: as §2
Rattus norvegicus [24] = experiment: Antinociceptive activity in Sprague-Dawley rat at 5.16 mg/kg, sc assessed as increase in latency time after 2 hrs by hot plate method; assay type: functional; details: route subcutaneous; in short: as §2
Rattus norvegicus [25] = experiment: Antinociceptive activity in Sprague-Dawley rat assessed as inhibition of number of indomethacin-induced gastric lesions at 5.16 mg/kg, sc; assay type: functional; details: Stomach, route subcutaneous; in short: as §3
Rattus norvegicus [26] = experiment: […] in Sprague-Dawley rat assessed as inhibition of indomethacin-induced gastric lesions severity at 5.16 mg/kg, sc; assay type: functional; details: Stomach, route subcutaneous; in short: as §3
Mus musculus [27] = experiment: Antinociceptive activity in Swiss Albino mouse assessed as inhibition of acetic acid-induced writhes per 30 min at 5.16 mg/kg, sc; details: 0.5 h, read-out: Inhibition

`COc1ccc2c(c1)c(CCNC(C)=O)c1n2CC(c2ccccc2)=C(C#N)C1=N` showed an inhibition in vivo at 6.88 mg/kg (Rattus norvegicus [1]) of 52.2%, an inhibition in vivo at 6.88 mg/kg (Rattus norvegicus [2]) of 55.2% and an inhibition in vivo at 6.88 mg/kg (Rattus norvegicus [3]) of 48%. For the same compound, the inhibition in vivo at 6.88 mg/kg (Rattus norvegicus [4]) was 36.3%, the Activity (Rattus norvegicus [5]) was 31.7% and the Activity (Rattus norvegicus [6]) was 56.2%. The inhibition in vivo at 6.88 mg/kg (Rattus norvegicus [7]) was 30.2%, the inhibition in vivo at 6.88 mg/kg (Rattus norvegicus [8]) was 53.6% and the inhibition in vivo at 6.88 mg/kg (Mus musculus [9]) was 40.7%.
`COc1ccc2c(c1)c(CCNC(C)=O)c1n2C(=N)C=C1NN` showed an inhibition in vivo at 5.4 mg/kg (Rattus norvegicus [10]) of 54.8%, an inhibition in vivo at 5.4 mg/kg (Rattus norvegicus [11]) of 52.6% and an inhibition in vivo at 5.4 mg/kg (Rattus norvegicus [12]) of 44.2%. For the same compound, the inhibition in vivo at 5.4 mg/kg (Rattus norvegicus [13]) was 36.8%, the Activity (Rattus norvegicus [14]) was 43.7% and the Activity (Rattus norvegicus [15]) was 243.7%. It also gave an inhibition in vivo at 5.4 mg/kg (Rattus norvegicus [16]) of 53.9%, an inhibition in vivo at 5.4 mg/kg (Rattus norvegicus [17]) of 57.7% and an inhibition in vivo at 5.4 mg/kg (Mus musculus [18]) of -81.1%.
Compound `COc1ccc2c(c1)c(CCNC(C)=O)c1n2C(=O)CC1=O` has an inhibition in vivo at 5.16 mg/kg (Rattus norvegicus [19]) of -35.7%, an inhibition in vivo at 5.16 mg/kg (Rattus norvegicus [20]) of 30% and an inhibition in vivo at 5.16 mg/kg (Rattus norvegicus [21]) of -27.1%. The inhibition in vivo at 5.16 mg/kg (Rattus norvegicus [22]) was 42.9%, the Activity (Rattus norvegicus [23]) was 103.6% and the Activity (Rattus norvegicus [24]) was 132.3%. It also gave an inhibition in vivo at 5.16 mg/kg (Rattus norvegicus [25]) of 43.5%, an inhibition in vivo at 5.16 mg/kg (Rattus norvegicus [26]) of 54.8% and an inhibition in vivo at 5.16 mg/kg (Mus musculus [27]) of 24.4%.
